Measurements from PMC7810150 (Journal of medicinal chemistry, 2020).
pEC50: −log10 of the molar value. Where two headings read alike, the source gives them in different places. Marks after values point to notes of the source that are not given here.

What was measured:
[1] = estimated from literature data, cited from earlier work
TC32 Ewing sarcoma cells [2] = experiment: 72 h growth inhibition; type: cell-based
EWS-FLI1 mRNA = experiment: Target gene mRNA expression by qRT-PCR in TC32 cells; type: cell-based; settings: 6 h incubation
How it was run: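 TC32 cells, 300,000/well, were DPBS-washed at ~75% confluence (48–72 h). They were exposed 6 h to test compound at 0, 30, 100, 300 nM or mithramycin at 0, 10, 30, 100 nM. After trypsin collection, RNA was isolated and reverse-transcribed. mRNA was quantified by qRT-PCR relative to GAPDH (ΔΔCt). SEM is from at least two biological replicates.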

[3] = test system: Sp1, VEGFA and BCL-2 mRNA; experiment: Target gene mRNA expression by qRT-PCR in PC3 cells; type: cell-based; settings: 6 h treatment
How it was run: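 PC3 cells, 300,000/well, were washed with DPBS at ~75% confluence (48–72 h). They were treated 6 h with test compound at 0, 100, 300, 1000 nM or mithramycin at 0, 30, 100, 300 nM. Cells were harvested by trypsin; RNA was isolated and cDNA made. qRT-PCR expression was calculated relative to GAPDH (ΔΔCt). Error bars are SEM of at least two biological replicates.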

TC32 tumors = experiment: TC32 cell line xenograft efficacy in nu/nu mice; type: in vivo; settings: for effect on survival (and tumor volume) / median survival: q3dx8 IV, MTMox32E […] mg/kg, MTM 1 mg/kg; for median survival: vehicle 22 days
How it was run: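 TC32 cells in 1:1 RPMI (no FBS)/Matrigel, 1.0 × 10^6 cells per 100 μL, injected subcutaneously into the flank of female athymic nu/nu mice. Mice with tumors of at least 50 mm3 (14–28 days post implantation) were randomized. Dosing was IV bolus in 5% Kolliphor EL/2% DMSO/93% saline. Tumor volume was measured every 3 days, with euthanasia at 20 mm tumor length. Tumor volume was compared at day 16 by one-way ANOVA; survival by log-rank (Holm-Sidak).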

EWS-FLI1 and Sp1 mRNA = experiment: TC32 xenograft tumor tissue mRNA analysis; type: in vivo, mice; settings: tumors collected 6 h after the sixth dose, n = 3/group
How it was run: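 Three mice per group were taken from the q3dx8 IV xenograft study. Tumors were resected 6 h after the 6th dose, rinsed in sterile PBS, snap-frozen in liquid nitrogen and stored at −80 °C. Tissue was cut semifrozen and ground under liquid nitrogen. Total RNA was extracted in RLT lysis buffer with a silica-column kit.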

EWS-FLI1 = EWS-FLI1 (Homo sapiens, UniProt Q01543+Q01844); settings: 10 μM, 6 h incubation, TC32 cells; DMSO control 48.9 °C
[4] = test system: EWS-FLI1 and NR0B1 protein; settings: TC32 cells, 24 h, 10, 30 and 300 nM
[5] = test system: EWS-FLI1 transcriptional activity (NR0B1 promoter); experiment: Luciferase reporter assay, NR0B1 promoter, in TC32 cells; type: cell-based; settings: read-out: EC50, NR0B1-mediated luciferase expression; 12 h incubation
TC32 Ewing sarcoma cells [6] = settings: 72 h; cited from earlier work
PC3 prostate cells = settings: read-out: PC3 GI50, 72 h; cited from earlier work
[7] = test system: EWS-FLI1 transcriptional activity (NR0B1 promoter); settings: read-out: EC50 in a similar reporter cell line; cited from earlier work
CMV promoter = settings: cited from earlier work

## CO[C@@H]([C@@H]1Cc2cc3cc(O[C@H]4CC(O[C@H]5CC(O)[C@H](O)C(C)O5)[C@H](O)C(C)O4)c(C)c(O)c3c(O)c2C(=O)[C@H]1O[C@H]1CC(O[C@H]2CC(O[C@H]3CC(O)[C@H](O)C(C)O3)[C@@H](O)C(C)O2)[C@H](O)C(C)O1)[C@@H](O)C(C)=O (some centres unmarked) [EC-8042]
[1]; IP, 24 mg/kg, CL/F
  clearance (CL/F): 7197^b mL/h/kg
[1]; IP, 24 mg/kg
  dose-normalized systemic exposure (AUC/D): 202 kg·ng·h/mL/mg
  volume of distribution (Vd): 11.259 L/kg

## CO[C@@H]([C@@H]1Cc2cc3cc(O[C@H]4C[C@@H](O[C@H]5C[C@@H](O)[C@H](O)[C@@H](C)O5)[C@H](O)[C@@H](C)O4)c(C)c(O)c3c(O)c2C(=O)[C@H]1O[C@H]1C[C@@H](O[C@H]2C[C@@H](O[C@H]3C[C@](C)(O)[C@H](O)[C@@H](C)O3)[C@@H](O)[C@@H](C)O2)[C@H](O)[C@@H](C)O1)[C@@H](O)C(C)=O [MTM SK]
[1]; IV, 18 mg/kg
  clearance (CL): 43.17 mL/min/kg
  dose-normalized systemic exposure (AUC/D): 386 kg·ng·h/mL/mg
  volume of distribution (Vd): 0.857 L/kg

## (E)-3-(2′-{2-[(Methyl l-Phenylalanyl-l-tryptophanate)amino]-2-oxoethoxy}imino) MTM [MTMox32E]
TC32 Ewing sarcoma cells [2]
  TC32 GI50: 0.079 µM
EWS-FLI1 mRNA
  EWS-FLI1 mRNA levels: decreased EWS-FL1 mRNA levels in a concentration-dependent manner
[3]
  Sp1, VEGFA and BCL-2 mRNA: minimally affected Sp1, VEGFA, and BCL-2
TC32 tumors
  effect on survival (and tumor volume): significant in comparison to control (p = 0.0001) and MTM (p = 0.0385)
  median survival: 38 days
TC32 tumors; qMWFx2, 14 mg/kg
  effect on survival: statistically significant improvement in survival over vehicle control group
EWS-FLI1 and Sp1 mRNA
  EWS-FLI1 and Sp1 mRNA levels in tumor: reduced mRNA levels of both EWS-FLI1 (p = 0.002) and Sp1 (p = 0.04)
EWS-FLI1
  Tagg of EWS-FLI1: 51.7 °C
[4]
  EWS-FLI1 protein levels: did not affect the protein levels of EWS-FLI1
  NR0B1 protein expression: greatly diminished the expression of NR0B1

## mithramycin A [MTM]
[5]
  pEC50: 7.17
EWS-FLI1 mRNA
  EWS-FLI1 mRNA levels: decreased EWS-FL1 mRNA levels in a concentration-dependent manner
[3]
  Sp1, VEGFA and BCL-2 mRNA: minimally affected Sp1, VEGFA, and BCL-2
TC32 tumors
  effect on survival (and tumor volume): not statistically different than the control group
  median survival: 31 days
EWS-FLI1 and Sp1 mRNA
  EWS-FLI1 and Sp1 mRNA levels in tumor: reduced Sp1 mRNA levels (p = 0.003), but not EWS-FLI1
TC32 Ewing sarcoma cells [6]
  TC32 GI50: 0.032 µM
PC3 prostate cells
  GI50: 0.083 µM
[7]
  pEC50: 7.00 to 8.30
CMV promoter
  effect on cells expressing luciferase under the control of a CMV promoter: had no effect
